From ChEMBL document CHEMBL1127826, “Inhibitors of acyl-CoA:cholesterol acyltransferase (ACAT). 7. Development of a series of substituted N-phenyl-N'-[(1-phenylcyclopentyl)methyl]ureas with enhanced hypocholesterolemic activity” (J Med Chem, 1994)

Legend:
[1] = biological target: T1, Acyl-CoA:cholesterol acyltransferase (Oryctolagus cuniculus, UniProt Q95214); assay: Tested for in vitro inhibition against Acyl coenzyme A:cholesterol acyltransferase of intestinal microsomes in cholesterol-fed rabbits; parameters: species or system Microsome
T1 sequence (Q95214 whole entry): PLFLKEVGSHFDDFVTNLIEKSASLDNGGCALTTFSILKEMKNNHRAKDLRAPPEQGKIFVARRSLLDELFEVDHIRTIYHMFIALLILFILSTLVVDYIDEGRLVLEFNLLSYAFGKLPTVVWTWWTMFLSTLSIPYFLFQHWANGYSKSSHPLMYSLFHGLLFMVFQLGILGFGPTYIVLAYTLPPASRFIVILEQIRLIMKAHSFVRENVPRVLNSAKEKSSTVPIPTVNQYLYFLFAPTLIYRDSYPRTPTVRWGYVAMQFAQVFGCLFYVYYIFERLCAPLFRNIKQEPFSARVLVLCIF
How it was run: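 Microsomes were prepared from intestine of cholesterol-fed rabbits. ACAT activity was measured using [1-14C]oleoyl-CoA as substrate. Each determination was run in triplicate.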

Rattus norvegicus [2] = species: Rattus norvegicus; assay: Percent change in total cholesterol in peanut oil (5.5%) - cholic acid (0.3%) - Cholesterol (1.5%) fed rats after a single dose; format: functional
How it was run: (§1)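 Male Sprague-Dawley rats (200-225 g), n=5-7/group, given a single oral dose at 4 p.m. as a suspension in 1.5% CMC/0.2% Tween-20 in water (50 mg/kg); controls received vehicle alone. The rats then had free access to chow with peanut oil, cholesterol and cholic acid. At 8 a.m. next day they were bled by cardiac puncture under ether, and serum total cholesterol was measured as % change versus controls (unpaired two-tailed t-test).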

Rattus norvegicus [3] = species: Rattus norvegicus; assay: Percent change in total cholesterol in peanut oil (5.5%)-, cholic acid (0.3%)-, Cholesterol (1.5%)-fed rats after a single dose.; format: functional; how it was run: as §1
[4] = Compound was evaluated for the distribution coefficient at pH 7.4; format: physicochemical; conditions: octanol/water, read-out: logD
Rattus norvegicus [5] = assay: Compound was evaluated in experiment 1 for Change in total cholesterol at 10 (mg/kg) dose; format: functional
How it was run: (§2)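 Chronic model in male Sprague-Dawley rats (200-225 g). Rats were fed chow with peanut oil 5.5%, cholesterol 1.5% and cholic acid ad libitum for 2 weeks. Test article was given by gavage once daily (morning) in the second week, as a CMC/Tween aqueous suspension. Blood was taken by cardiac puncture under ether 24 h after the last dose. Plasma total, HDL and nonHDL cholesterol were measured with an Abbott VP analyzer using dextran sulfate precipitation, reported as mg/dL and % change from control. Controls were cholesterol-fed rats and rats switched to chow in week 2.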

Rattus norvegicus [6] = assay: Compound was evaluated in experiment 1 for Change in High density lipoproteins at 1.0 (mg/kg) dose; format: functional; how it was run: as §2
Rattus norvegicus [7] = assay: Compound was evaluated in experiment 1 for change in non High density lipoprotein at the doses at 3.0 (mg/kg) dose; format: functional; how it was run: as §2
Rattus norvegicus [8] = assay: Compound was evaluated in experiment 1 for Change in High density lipoproteins at 10 (mg/kg) dose; format: functional; how it was run: as §2
Rattus norvegicus [9] = assay: Compound was evaluated in experiment 1 for Change in total cholesterol at 0.3 (mg/kg) dose; format: functional; how it was run: as §2
Rattus norvegicus [10] = assay: Compound was evaluated in experiment 1 for Change in total cholesterol at 3.0 (mg/kg) dose; format: functional; how it was run: as §2
Rattus norvegicus [11] = assay: Compound was evaluated in experiment 1 for non High density lipoproteins at 0.3 (mg/kg) dose; format: functional; how it was run: as §2
Rattus norvegicus [12] = assay: Compound was evaluated in experiment 1 for Total cholesterol at 1.0 (mg/kg) dose; format: functional; parameters: unit not given beside the values; how it was run: as §2
Rattus norvegicus [13] = assay: Compound was evaluated in experiment 1 for non High density lipoproteins at 1.0 (mg/kg) dose; format: functional; how it was run: as §2
Rattus norvegicus [14] = assay: Compound was evaluated in experiment 1 for Change in High density lipoproteins at 0.3 (mg/kg) dose; format: functional; how it was run: as §2
Rattus norvegicus [15] = assay: Compound was evaluated in experiment 1 for High density lipoproteins at 3.0 (mg/kg) dose; format: functional; how it was run: as §2
Rattus norvegicus [16] = assay: Compound was evaluated in experiment 1 for High density lipoproteins at 0.3 (mg/kg) dose; format: functional; how it was run: as §2
Rattus norvegicus [17] = assay: Compound was evaluated in experiment 1 for Total cholesterol at 3.0 (mg/kg) dose; format: functional; parameters: unit not given beside the values; how it was run: as §2
Rattus norvegicus [18] = assay: Compound was evaluated in experiment 1 for non High density lipoproteins at 3.0(mg/kg) dose; format: functional; how it was run: as §2
Rattus norvegicus [19] = assay: Compound was evaluated in experiment 1 for change in non High density lipoprotein at the doses at 0.3 (mg/kg) dose; format: functional; how it was run: as §2
Rattus norvegicus [20] = assay: Compound was evaluated in experiment 1 for Total cholesterol at 10 (mg/kg) dose; format: functional; parameters: unit not given beside the values; how it was run: as §2
Rattus norvegicus [21] = assay: Compound was evaluated in experiment 1 for non High density lipoproteins at 10 (mg/kg) dose; format: functional; how it was run: as §2
Rattus norvegicus [22] = assay: Compound was evaluated in experiment 1 for change in non High density lipoprotein at the doses at 1.0 (mg/kg) dose; format: functional; how it was run: as §2
Rattus norvegicus [23] = assay: Compound was evaluated for the percentage change in total cholesterol in peanut oil (5.5%)-cholic acid (0.3%)-cholesterol (1.5%)-fed rats at 30 mg/kg; format: functional
Rattus norvegicus [24] = assay: Compound was evaluated in experiment 1 for Total cholesterol at 0.3 (mg/kg) dose; format: functional; parameters: unit not given beside the values; how it was run: as §2
Rattus norvegicus [25] = assay: Compound was evaluated in experiment 1 for High density lipoproteins at 1.0 (mg/kg) dose; format: functional; how it was run: as §2
Rattus norvegicus [26] = assay: Compound was evaluated in experiment 1 for High density lipoproteins at 10 (mg/kg) dose; format: functional; how it was run: as §2
Rattus norvegicus [27] = assay: Compound was evaluated in experiment 1 for Change in total cholesterol at 1.0 (mg/kg) dose; format: functional; how it was run: as §2
Rattus norvegicus [28] = assay: Compound was evaluated in experiment 1 for Change in High density lipoproteins at 3.0 (mg/kg) dose; format: functional; how it was run: as §2
Rattus norvegicus [29] = assay: Compound was evaluated in experiment 1 for change in non High density lipoprotein at the doses at 10 (mg/kg) dose; format: functional; how it was run: as §2

Which IC50 [1] does the source give for CC(C)c1cccc(C(C)C)c1NC(=O)NCC1(c2ccc(C(F)(F)F)cc2)CCCC1 here?
The IC50 was 66 nM.

And the “Delta TC” value (Rattus norvegicus [2])?
Its value is -39%.

For Cc1ccccc1C1(CNC(=O)Nc2c(C(C)C)cccc2C(C)C)CCCC1, which IC50 [1] is on record?
The IC50 was 17 nM.

And the “Delta TC” value (Rattus norvegicus [2])?
The value was -73%.

Which IC50 [1] does the source give for CC(C)c1cccc(C(C)C)c1NC(=O)NCC1(c2ccc(C(=O)O)cc2)CCCC1 here?
The IC50 was 3100 nM.

What about the “Delta TC” value (Rattus norvegicus [3]) of the same compound?
The value was -8%.

Which results are given for CC(C)c1cccc(C(C)C)c1NC(=O)NCC1(c2ccccc2[N+](=O)[O-])CCCC1?
IC50 [1]: 27 nM; Delta TC (Rattus norvegicus [3]): -45%

For Cc1ccc(C2(CNC(=O)Nc3c(C(C)C)cccc3C(C)C)CCCC2)cc1, which IC50 [1] is on record?
The IC50 was 25 nM.

What about the “Delta TC” value (Rattus norvegicus [2]) of the same compound?
The value was -70%.

Which “Delta TC” value (Rattus norvegicus [3]) does the source give for CC(C)c1cccc(C(C)C)c1NC(=O)NCC1(c2ccc(CO)cc2)CCCC1 here?
The value was 19%.

Which IC50 [1] does the source give for COC(=O)c1cccc(C2(CNC(=O)Nc3c(C(C)C)cccc3C(C)C)CCCC2)c1 here?
Its IC50 is 34 nM.

What about the “Delta TC” value (Rattus norvegicus [3]) of the same compound?
The value was -51%.

What does the source list for Cc1cccc(C2(CNC(=O)Nc3c(C(C)C)cccc3C(C)C)CCCC2)c1?
IC50 [1]: 15 nM; Delta TC (Rattus norvegicus [2]): -52%

For CC(C)c1cccc(C(C)C)c1NC(=O)NCC1(c2ccc(OCc3ccccc3)cc2)CCCC1, which IC50 [1] is on record?
Its IC50 is 34 nM.

What about the “Delta TC” value (Rattus norvegicus [3]) of the same compound?
The value was -33%.

What does the source list for CC(C)c1cccc(C(C)C)c1NC(=O)NCC1(c2ccc(CC(C)(C)C)cc2)CCCC1?
IC50 [1]: 159 nM; Delta TC (Rattus norvegicus [2]): -53%

Which results are given for CC(C)c1cccc(C(C)C)c1NC(=O)NCC1(c2cccc(CN)c2)CCCC1?
IC50 [1]: 440 nM; Delta TC (Rattus norvegicus [3]): -49%; logD [4]: 3.64

What does the source list for CC(C)c1cccc(C(C)C)c1NC(=O)NCC1(c2cccc(N(C)C)c2)CCCC1?
IC50 [1]: 33 nM; Delta TC (Rattus norvegicus [3]): -63%

With CC(C)c1cccc(C(C)C)c1NC(=O)NCC1(c2cccc(CC#N)c2)CCCC1 as the compound, how does the IC50 [1] read?
Its IC50 is 24 nM.

And the “Delta TC” value (Rattus norvegicus [3])?
The value was -31%.

What about the logD [4] of the same compound?
The logD was 3.61.

Which IC50 [1] does the source give for CC(C)c1cccc(C(C)C)c1NC(=O)NCC1(c2ccc(NCCO)cc2)CCCC1 here?
The IC50 was 25 nM.

What about the “Delta TC” value (Rattus norvegicus [3]) of the same compound?
The value was -63%.

For CC(C)c1cccc(C(C)C)c1NC(=O)NCC1(c2ccc(N)cc2)CCCC1, which IC50 [1] is on record?
Its IC50 is 29 nM.

And the “Delta TC” value (Rattus norvegicus [3])?
Its value is -76%.

Which IC50 [1] does the source give for CC(C)c1cccc(C(C)C)c1NC(=O)NCC1(c2ccccc2N)CCCC1 here?
The IC50 was 140 nM.

What about the “Delta TC” value (Rattus norvegicus [3]) of the same compound?
Its value is -58%.

With CC(C)c1cccc(C(C)C)c1NC(=O)NCC1(c2ccc(O)cc2)CCCC1 as the compound, how does the IC50 [1] read?
The IC50 was 42 nM.

And the “Delta TC” value (Rattus norvegicus [3])?
The value was -31%.

With CC(C)c1cccc(C(C)C)c1NC(=O)NCC1(c2cccc(OCc3ccccc3)c2)CCCC1 as the compound, how does the IC50 [1] read?
Its IC50 is 30 nM.

And the “Delta TC” value (Rattus norvegicus [3])?
The value was -73%.

For CC(C)c1cccc(C(C)C)c1NC(=O)NCC1(c2ccc([N+](=O)[O-])cc2)CCCC1, which IC50 [1] is on record?
The IC50 was 131 nM.

With Cc1ccc(C2(CNC(=O)Nc3c(C(C)C)cccc3C(C)C)CCCC2)c(C)c1 as the compound, how does the IC50 [1] read?
Its IC50 is 50 nM.

What about the “Delta TC” value (Rattus norvegicus [2]) of the same compound?
The value was -50%.

With COc1ccc(C2(CNC(=O)Nc3c(C(C)C)cccc3C(C)C)CCCC2)cc1 as the compound, how does the IC50 [1] read?
Its IC50 is 31 nM.

And the “Delta TC” value (Rattus norvegicus [3])?
Its value is -41%.

For CC(C)c1cccc(C(C)C)c1NC(=O)NCC1(c2cccc(CN3CCOCC3)c2)CCCC1, which “Change TC” value (Rattus norvegicus [5]) is on record?
The value was -63%.

What about the “Change HDL -C” value (Rattus norvegicus [6]) of the same compound?
Its value is 10%.

And the “Change non HDL-C” value (Rattus norvegicus [7])?
Its value is -33%.

And the “Change HDL -C” value (Rattus norvegicus [8])?
Its value is 162%.

And the “Change TC” value (Rattus norvegicus [9])?
The value was -24%.

What about the “Change TC” value (Rattus norvegicus [10]) of the same compound?
The value was -31%.

And the Non-HDL-C (Rattus norvegicus [11])?
Its Non-HDL-C is 224.

What about the TC (Rattus norvegicus [12]) of the same compound?
Its TC is 273.

And the Non-HDL-C (Rattus norvegicus [13])?
Its Non-HDL-C is 260.

And the “Change HDL -C” value (Rattus norvegicus [14])?
Its value is 16%.

What about the HDL-C (Rattus norvegicus [15]) of the same compound?
Its HDL-C is 16.

What about the “Delta TC” value (Rattus norvegicus [3]) of the same compound?
The value was -47%.

What about the logD [4] of the same compound?
The logD was 4.37.

And the HDL-C (Rattus norvegicus [16])?
The HDL-C was 14.

What about the TC (Rattus norvegicus [17]) of the same compound?
The TC was 218.

What about the Non-HDL-C (Rattus norvegicus [18]) of the same compound?
The Non-HDL-C was 202.

And the “Change non HDL-C” value (Rattus norvegicus [19])?
Its value is -26%.

And the TC (Rattus norvegicus [20])?
Its TC is 118.

And the Non-HDL-C (Rattus norvegicus [21])?
Its Non-HDL-C is 84.

What about the “Change non HDL-C” value (Rattus norvegicus [22]) of the same compound?
The value was -14%.

What about the “Delta TC” value (Rattus norvegicus [23]) of the same compound?
Its value is -70%.

And the TC (Rattus norvegicus [24])?
The TC was 237.

And the HDL-C (Rattus norvegicus [25])?
The HDL-C was 13.

What about the HDL-C (Rattus norvegicus [26]) of the same compound?
Its HDL-C is 30.

And the “Change TC” value (Rattus norvegicus [27])?
The value was -13%.

What about the “Change HDL -C” value (Rattus norvegicus [28]) of the same compound?
Its value is 40%.

And the “Change non HDL-C” value (Rattus norvegicus [29])?
The value was -71%.
